Laboratory results: ChEMBL document CHEMBL1158469 (J Med Chem, 2009)
Activity calls are given as the source filed them. The calls are words filed in the database; no cut-off is given here.

Legend:
[1] = biological target: Bcl-2-like protein 1 (Homo sapiens) (UniProt Q07817); assay: Inhibition of Bcl-xL at 200 uM by 1D 1H NMR binding assay
[2] = Cytotoxicity against human H1299 cells assessed as cell viability after 72 hrs by ATP-LITE assay; type: functional, cell-based; details: NCI-H1299, 72 h
Outline: (§1)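 ATP-LITE viability readout. Seeded 24 h before dosing (H460, H1299 at 2000 cells/well; PC3 at 3000 cells/well) in 12F2 or RPMI1640 with 5 mM L-glutamine, 5% FBS and pen/strep. Fresh 5% medium added, then compounds in 0.1% DMSO final. Viability read after 72 h treatment and normalized to DMSO-treated cells.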

NCI-H460 = assay: Cytotoxicity against human H460 cells assessed as cell viability after 72 hrs by ATP-LITE assay; type: functional, cell-based; details: NCI-H460, 72 h; outline: as §1
[3] = Cytotoxicity against human PC3-ML cells assessed as cell viability after 72 hrs by ATP-LITE assay; type: functional, cell-based; outline: as §1
[4] = Induction of apoptosis in human RS11846 cells after 1 to 2 days by FITC-annexin V and propidium iodide assay; type: functional, cell-based
[5] = (§2) Induction of apoptosis in human BP3 cells after 1 to 2 days by FITC-annexin V and propidium iodide assay; type: functional, cell-based
BP3 = assay: as §2; type: functional, cell-based
[6] = Cytotoxicity against wild type mouse fibroblast assessed as induction of cell death at 10 uM by FITC-annexin V and propidium iodide assay; type: cell-based
Outline: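 Wild-type MEFs seeded at half a million per well in DMEM with 10% FCS. Next day compound added at 0, 2.5, 5.0, 7.5 or 10 μM. On the following day, floating and trypsinized adherent cells were pooled and stained with Annexin V-FITC and PI in binding buffer. Analyzed by flow cytometry, with double-negative cells counted as viable.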

[7] = Chemical stability after 60 days at room temperature by HPLC/LC-MS analysis; type: physicochemical; details: 1440 h
Outline: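 Solid compounds stored in air at room temperature for 60 days. Stability followed by HPLC combined with LC-MS.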

[8] = Stability in rat plasma after 1 hr at 37.5 degC; type: ADME, cell-free; details: read-out: Stability
Outline: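 Compound incubated in rat plasma for 1 h; percentage of parent remaining was reported.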

[9] = Stability in rat liver microsome at 4 uM after 1 hr; type: ADME; details: liver microsomes, read-out: Stability
Outline: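 Compound incubated for 1 h in rat microsomal preparations; percentage of parent remaining was reported.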

[10] = Membrane permeability assessed as drug permeation at 100 uM at pH 7.2 after 8 hrs by PAMPA; type: ADME; details: pH 7.2, 8 h
Mus musculus [11] = assay: Toxicity in human Bcl2 expressing B6 transgenic mouse administered as single dose at 72 umol/kg, ip after 24 hrs; type: organism-based; details: in vivo
Mus musculus [12] = assay: Toxicity in human Bcl2 expressing B6 transgenic mouse at 120 umol/kg, ip administered as single dose after 24 hrs; type: organism-based; details: in vivo
Bcl-2-related protein A1 = biological target: T1, Bcl-2-related protein A1 (Homo sapiens, UniProt Q16548); assay: Displacement of F-BakBH3 from Bfl-1 by fluorescence polarization assay
T1 sequence (Q16548 whole entry): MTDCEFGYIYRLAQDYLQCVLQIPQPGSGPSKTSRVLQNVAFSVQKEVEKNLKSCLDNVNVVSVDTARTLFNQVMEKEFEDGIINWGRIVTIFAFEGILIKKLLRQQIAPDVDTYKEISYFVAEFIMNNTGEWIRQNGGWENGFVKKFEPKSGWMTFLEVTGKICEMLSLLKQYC

Mus musculus [13] = assay: Reduction of spleen weight in human Bcl2 expressing B6 transgenic mouse at 72 umol/kg, ip administered as single dose after 24 hrs; type: functional; design: scale not given: the % may be the effect or the level left
Outline: (§3)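 Age- and sex-matched B6Bcl2 transgenic mice (human BCL-2/IgH minigene, B cells accumulating in spleen), free of aggressive lymphoma. Single ip injection at 72 μmol/kg in 500 μL ethanol:Cremophor EL:saline 10:10:80; controls got vehicle alone. Killed with Avertin after 24 h and spleen weighed. Shrinkage expressed as percentage of maximum spleen-weight reduction.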

Mus musculus [14] = assay: Induction of spleen weight shrinkage in human Bcl2 expressing B6 transgenic mouse at 72 umol/kg, ip administered as single dose after 24 hrs; type: functional; outline: as §3

Sequence of Bcl-2-like protein 1 (Homo sapiens) (Q07817 whole entry): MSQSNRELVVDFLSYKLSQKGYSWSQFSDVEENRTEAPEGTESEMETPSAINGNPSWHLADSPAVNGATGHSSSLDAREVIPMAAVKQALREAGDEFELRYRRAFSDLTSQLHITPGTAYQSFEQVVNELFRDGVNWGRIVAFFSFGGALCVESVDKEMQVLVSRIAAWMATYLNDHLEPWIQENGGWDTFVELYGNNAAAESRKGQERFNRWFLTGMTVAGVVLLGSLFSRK

Structure (SMILES)	Activity [1]	EC50 [4] [µM]	remaining at 1 h [8] [%]	remaining at 1 h, 4 µM [9] [%]	logPe [10] [log cm/s]	EC50 [2] [µM]	EC50 (NCI-H460) [µM]	EC50 [3] [µM]	EC50 [5] [µM]	Activity (BP3)	Activity [6] [%]	Stability [7]	Activity (Mus musculus [11])	Activity (Mus musculus [12])	IC50 (Bcl-2-related protein A1) [µM]	Activity (Mus musculus [13])	Activity (Mus musculus [14])
Cc1cc2c(C(=O)NCC3CCCCC3)c(O)c(O)cc2c(O)c1-c1c(C)cc2c(C(=O)NCC3CCCCC3)c(O)c(O)cc2c1O	Active	4.9	89	90	-6.67	4.8	0.41	3.7	0.9	Dose-dependent effect	80	Stable	Toxic	–	–	–	–
Cc1cc2c(CC3CCCC3)c(O)c(O)cc2c(O)c1-c1c(C)cc2c(CC3CCCC3)c(O)c(O)cc2c1O	Active	4.5	81	75	-6.27	10.9	1.8	11.2	–	–	–	–	Non-toxic	Non-toxic	–	–	–
Cc1cc2c(C(C)C)c(O)c(O)cc2c(O)c1-c1c(C)cc2c(C(C)C)c(O)c(O)cc2c1O [APOGOSSYPOL]	–	5	53	64	-7.16	–	3.5	10.4	4.7	–	–	Stable	Non-toxic	–	> 10	<=20%	<=40%
Cc1cc2c(C(=O)NCc3cccc(Cl)c3)c(O)c(O)cc2c(O)c1-c1c(C)cc2c(C(=O)NCc3cccc(Cl)c3)c(O)c(O)cc2c1O	Active	7.3	–	–	–	5.2	3.3	8.3	–	Dose-dependent effect	–	–	–	–	–	–	–
Cc1cc2c(CCc3ccccc3)c(O)c(O)cc2c(O)c1-c1c(C)cc2c(CCc3ccccc3)c(O)c(O)cc2c1O	Active	9.8	80	89	-6.61	0.58	0.92	2.4	4.14	–	–	Stable	Non-toxic	Non-toxic	–	–	–

Continued, in another order:

Activity [1]	EC50 [4] [µM]	remaining at 1 h [8] [%]	remaining at 1 h, 4 µM [9] [%]	logPe [10] [log cm/s]	Structure (SMILES)	EC50 [2] [µM]	EC50 (NCI-H460) [µM]	EC50 [3] [µM]	EC50 [5] [µM]	Activity (BP3)	Activity [6] [%]	Stability [7]	Activity (Mus musculus [11])	Activity (Mus musculus [12])	IC50 (Bcl-2-related protein A1) [µM]	Activity (Mus musculus [13])	Activity (Mus musculus [14])
Active	12.6	–	–	–	Cc1cc2c(C(=O)Nc3cccc(C(F)(F)F)c3)c(O)c(O)cc2c(O)c1-c1c(C)cc2c(C(=O)Nc3cccc(C(F)(F)F)c3)c(O)c(O)cc2c1O	28.7	16.7	12.2	–	Dose-dependent effect	–	–	–	–	–	–	–
Active	5.5	94	71	-7.92	Cc1cc2c(C(=O)NC(C)c3ccc(Cl)cc3)c(O)c(O)cc2c(O)c1-c1c(C)cc2c(C(=O)NC(C)c3ccc(Cl)cc3)c(O)c(O)cc2c1O (stereo not drawn)	3.2	0.5	5	1.5	–	80	Stable	Toxic	–	–	40%	85%
